In series [1] the target is Vasopressin V1 receptor (Rattus norvegicus, UniProt P48974+P30560). The experiment in a line: Inhibition of [3H]arginine vasopressin binding to rat liver Vasopressin V1 receptor. In outline:
(§1)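 Radioligand competition binding. Ki derived from IC50 values from competition curves; reported as group means ± SEM of three or more replicate determinations unless noted otherwise.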

The target of series [2] is Vasopressin V2 receptor (Rattus norvegicus, UniProt Q00788). The experiment in a line: Inhibition of [3H]arginine vasopressin binding to rat kidney medulla Vasopressin V2 receptor. Put shortly: as §1
Vasopressin V2 receptor, sequence (Q00788 whole entry): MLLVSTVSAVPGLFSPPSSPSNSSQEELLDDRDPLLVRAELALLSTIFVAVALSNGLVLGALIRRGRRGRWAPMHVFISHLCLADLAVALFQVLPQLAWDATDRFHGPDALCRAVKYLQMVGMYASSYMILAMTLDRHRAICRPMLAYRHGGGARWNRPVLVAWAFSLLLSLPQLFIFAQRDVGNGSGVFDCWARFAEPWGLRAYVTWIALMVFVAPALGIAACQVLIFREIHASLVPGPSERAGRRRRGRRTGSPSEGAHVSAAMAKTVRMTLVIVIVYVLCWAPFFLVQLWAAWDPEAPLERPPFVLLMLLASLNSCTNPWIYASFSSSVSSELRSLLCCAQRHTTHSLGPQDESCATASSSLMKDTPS
The target of series [3] is T1, Oxytocin receptor (Rattus norvegicus, UniProt P70536).
T1 sequence (P70536 whole entry): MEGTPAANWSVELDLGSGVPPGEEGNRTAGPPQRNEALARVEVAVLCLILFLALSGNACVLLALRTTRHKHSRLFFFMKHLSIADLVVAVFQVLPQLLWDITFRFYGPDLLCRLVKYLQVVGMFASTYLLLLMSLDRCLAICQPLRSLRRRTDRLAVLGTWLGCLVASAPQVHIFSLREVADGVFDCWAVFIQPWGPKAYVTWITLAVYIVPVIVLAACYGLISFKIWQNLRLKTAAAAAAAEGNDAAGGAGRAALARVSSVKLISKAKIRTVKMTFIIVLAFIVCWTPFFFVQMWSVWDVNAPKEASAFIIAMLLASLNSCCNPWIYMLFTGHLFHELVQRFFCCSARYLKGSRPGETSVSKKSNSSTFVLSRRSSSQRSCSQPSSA
Kind of series: Inhibition of [3H]- oxytocin binding to rat uterine Oxytocin receptor. Put shortly: as §1

Series [4] is described as follows: Solubility at 25 degree C and pH of 7.4. It counts as physicochemical. The following applies: pH 7.4; read-out: S.
Series [5] has as its target T2, Oxytocin receptor (Rattus norvegicus) (UniProt P70536).
T2 sequence (whole entry): T1 sequence (P70536 whole entry)
The experiment in a line: Inhibition of binding of [3H]- oxytocin to rat uterine Oxytocin receptor. The following applies: concentration not given here. Put shortly:
as §1

Series [6] deals with Vasopressin V1 receptor (Rattus norvegicus) (UniProt P48974+P30560). The experiment in a line: Inhibition of binding of [3H]-arginine vasopressin to rat liver Vasopressin V1 receptor at a concentration of 10000 nM.
Vasopressin V1 receptor (Rattus norvegicus), sequence (P30560 whole entry, looked up): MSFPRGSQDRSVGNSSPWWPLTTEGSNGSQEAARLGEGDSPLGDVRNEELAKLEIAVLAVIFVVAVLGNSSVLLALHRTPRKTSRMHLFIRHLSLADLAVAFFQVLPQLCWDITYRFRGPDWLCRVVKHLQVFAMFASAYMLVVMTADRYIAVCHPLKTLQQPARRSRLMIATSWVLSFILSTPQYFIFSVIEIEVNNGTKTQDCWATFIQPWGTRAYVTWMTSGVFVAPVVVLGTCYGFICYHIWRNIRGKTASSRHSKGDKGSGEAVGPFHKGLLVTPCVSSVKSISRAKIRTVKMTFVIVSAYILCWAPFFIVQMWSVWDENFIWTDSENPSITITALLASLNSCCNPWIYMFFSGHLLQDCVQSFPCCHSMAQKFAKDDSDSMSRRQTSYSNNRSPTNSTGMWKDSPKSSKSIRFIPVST
Vasopressin V1 receptor (Rattus norvegicus), sequence (P48974 whole entry, looked up): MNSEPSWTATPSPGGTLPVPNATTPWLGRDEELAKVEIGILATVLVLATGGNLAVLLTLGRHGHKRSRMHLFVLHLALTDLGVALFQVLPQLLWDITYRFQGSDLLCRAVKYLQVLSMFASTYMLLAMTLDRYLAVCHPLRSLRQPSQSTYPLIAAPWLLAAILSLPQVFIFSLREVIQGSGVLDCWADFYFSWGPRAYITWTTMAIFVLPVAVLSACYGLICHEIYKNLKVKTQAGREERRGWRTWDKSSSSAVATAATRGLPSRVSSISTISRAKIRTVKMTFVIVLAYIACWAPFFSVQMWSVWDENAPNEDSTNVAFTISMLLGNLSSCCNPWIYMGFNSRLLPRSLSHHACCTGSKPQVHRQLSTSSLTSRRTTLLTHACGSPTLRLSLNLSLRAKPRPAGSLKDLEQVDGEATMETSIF
Series [7] concerns the target Vasopressin V2 receptor (Rattus norvegicus) (UniProt Q00788). The experiment in a line: Inhibition of binding of [3H]-arginine vasopressin to rat kidney medulla Vasopressin V2 receptor at a concentration of 10000 nM.
A short description of series [8]: Solubility at 25 degree C and pH of 10.8. It counts as physicochemical. The following applies: pH 10.8; read-out: S.
Series [9] can be described thus: Solubility at 25 degree C and pH of 5.0. It counts as physicochemical. The following applies: pH 5; read-out: S.
Series [10] in a line: Solubility at 25 degree C and pH of 7.0. As to conditions: pH 7; read-out: S. Format: physicochemical.

In brackets after ≈: the same amount, converted by molar mass. Non-standard residues stand in square brackets, D forms with d. Residues, ends and D or L forms follow the SMILES beside them. Piz(1,6-dehydro) = O=C(O)[C@@H]1CCC=NN1; dPiz(1,6-dehydro) = O=C(O)[C@H]1CCC=NN1; dNMeF = CN[C@H](Cc1ccccc1)C(=O)O; Pip = O=C(O)[C@@H]1CCCCN1; dPip = O=C(O)[C@H]1CCCCN1; Orn = NCCC[C@H](N)C(=O)O Some results are limits rather than exact numbers.

Vasopressin V2 receptor (Rattus norvegicus), sequence (Q00788 whole entry): as the sequence (Q00788 whole entry) above

Consider `CC[C@H](C)[C@@H]1NC(=O)[C@@H](Cc2ccc3ccccc3c2)NC(=O)[C@@H]2CCCN2C(=O)[C@@H](Cc2c[nH]cn2)NC(=O)[C@@H]2CCCCN2C(=O)[C@H]2CCCCN2C1=O`, for which the Ki was determined as 760 nM in series [1], 320 nM in series [2] and 1.6 nM in series [3].
Regarding `CC[C@H](C)[C@@H]1NC(=O)[C@@H](Cc2ccccc2)NC(=O)[C@@H]2CCCN2C(=O)[C@@H](Cc2ccccc2)N(C)C(=O)[C@@H]2CCCCN2C(=O)[C@H]2CCCCN2C1=O`, the values for the Ki in series [1], in series [2] and in series [3] were 890 nM, 1600 nM and 83 nM, respectively. In series [4], the solubility turned out to be 2 µg/mL (≈ 2.7 µM).
`CC[C@H](C)[C@@H]1NC(=O)[C@@H](Cc2ccccc2)NC(=O)[C@@H]2CCCN2C(=O)[C@@H](C)N(C)C(=O)[C@@H]2CCCCN2C(=O)[C@H]2CCCCN2C1=O`: the Ki is > 10000 nM in series [1], > 10000 nM in [2] and 490 nM in [3].
As for `C[C@@H]1NC(=O)[C@@H](Cc2ccccc2)NC(=O)[C@@H]2CCCN2C(=O)[C@@H](Cc2ccccc2)N(C)C(=O)[C@@H]2CCCCN2C(=O)[C@H]2CCCCN2C1=O` (cyclo(A[dPip][Pip][dNMeF]P[dF])), the inhibition constant Ki in series [1] was > 30000 nM; in series [2], > 30000 nM; in [3], 12000 nM.
For the compound `CC[C@H](C)[C@@H]1NC(=O)[C@@H](Cc2c[nH]c3ccccc23)NC(=O)[C@@H]2CCCN2C(=O)[C@@H](Cc2ccccc2)N(C)C(=O)[C@H](CCCN)NC(=O)[C@H]2CCCCN2C1=O` (cyclo(I[dPip][Orn][dNMeF]P[dW])), the inhibition constant (Ki) in series [1] was determined as 1000 nM; in [2], 500 nM; in series [3] it was 49 nM.
In the case of `CC[C@H](C)[C@@H]1NC(=O)[C@@H](C)NC(=O)[C@@H]2CCCN2C(=O)[C@@H](Cc2ccccc2)NC(=O)[C@@H]2CCCCN2C(=O)[C@H]2CCCCN2C1=O` (cyclo(I[dPip][Pip][dF]P[dA])), the results for the inhibition in [5], in series [6] and in [7] were 0%, 0% and 4%, respectively.
Take `CC[C@H](C)[C@@H]1NC(=O)[C@@H](Cc2ccccc2)NC(=O)[C@@H]2CCCN2C(=O)[C@@H](Cc2ccccc2)NC(=O)[C@@H]2CCCCN2C(=O)[C@H]2CCCCN2C1=O` (cyclo(I[dPip][Pip][dF]P[dF])): the values for the Ki in series [1], in series [2] and in series [3] were 1600 nM, 4500 nM and 140 nM, respectively.
For the compound `CC[C@H](C)[C@@H]1NC(=O)[C@@H](Cc2c[nH]c3ccccc23)NC(=O)[C@@H]2CCCN2C(=O)[C@@H](Cc2c[nH]cn2)NC(=O)[C@@H]2CCCCN2C(=O)[C@H]2CCCCN2C1=O` (cyclo(I[dPip][Pip][dH]P[dW])), the inhibition constant Ki amounted to 2200 nM in [1] and 1800 nM in series [2]. The results for the solubility in series [8] and in series [9] were 110 µg/mL (≈ 146 µM) and 2000 µg/mL (≈ 2650 µM), respectively.
With `CC[C@H](C)[C@@H]1NC(=O)[C@@H](Cc2c[nH]c3ccccc23)NC(=O)[C@@H]2CCCN2C(=O)[C@@H](Cc2ccccc2)N(C)C(=O)[C@@H]2CCCCN2C(=O)[C@H]2CCCCN2C1=O` (cyclo(I[dPip][Pip][dNMeF]P[dW])), the Ki in series [1] stood at 3500 nM; in series [2], 260 nM; in series [3], 8.1 nM.
Take `CCOc1ccc(C[C@H]2NC(=O)[C@@H]3CCCN3C(=O)[C@@H](Cc3ccccc3)N(C)C(=O)[C@@H]3CCCCN3C(=O)[C@H]3CCCCN3C(=O)[C@H]([C@@H](C)CC)NC2=O)cc1` (cyclo(I[dPip][Pip][dNMeF]P[dY](Et))): the results for the inhibitory constant (Ki) in series [1], in series [2] and in series [3] were 20000 nM, 250 nM and 49 nM, respectively.
For `CC[C@H](C)[C@@H]1NC(=O)[C@@H](Cc2ccccc2)NC(=O)[C@@H]2CCCN2C(=O)[C@@H](Cc2ccccc2)N(C)C(=O)[C@@H]2CCC=NN2C(=O)[C@H]2CCC=NN2C1=O` (cyclo(I[dPiz(1,6-dehydro)][Piz(1,6-dehydro)][dNMeF]P[dF])), the solubility in series [10] stood at 68 µg/mL (≈ 92 µM). In addition, in [3], the affinity, expressed as Ki, was 7.3 nM.
For `CC[C@H](C)[C@@H]1NC(=O)[C@@H](Cc2ccccc2)NC(=O)[C@@H]2CCCN2C(=O)[C@@H](Cc2ccccc2)N(C)C(=O)[C@@H]2CCCN2C(=O)[C@H]2CCCN2C1=O` (cyclo([dNMeF]P[dF]I[dP]P)), the Ki was 9300 nM in series [1], 33000 nM in series [2] and 1400 nM in series [3].

By Ki is commonly meant a dissociation constant, usually derived from enzyme kinetics or from competition with a known ligand. The low end stands for tighter binding, the high end for weaker binding. For orientation: inhibition means the relative decrease from the control value, in per cent. A lower inhibition goes with a response near the control.
